Where “and” joins values, the source holds several entries; their conditions need not be identical. Equal entries are not always repeated.
Assays:
[1] = target: Integrin alpha-IIb/beta-3 (Homo sapiens, UniProt P05106+P08514); assay: Inhibition of binding to purified integrin alphaIIb-beta3 of human platelets
[2] = species on record: Homo sapiens; assay: In vitro Inhibitory activity against patelet aggregation in human platelet-rich plasma induced by ADP; assay type: functional
[3] = species on record: Canis familiaris; assay: Duration for maximal inhibition of platelet aggregation in canine; assay type: functional, Canis lupus familiaris
Outline: (§1)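 Conscious dogs dosed either by intravenous bolus or by short intraduodenal infusion through a catheter, at 0.3–3 mg/kg. Blood was drawn serially for up to 390 min. Platelet aggregation was measured ex vivo in collagen-stimulated canine whole blood. The readouts were maximal % inhibition, time to maximal inhibition, duration of maximal inhibition, and % inhibition at 390 min.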

[4] = system: Canis familiaris; assay: Ex vivo inhibition of platelet aggregation in canine whole blood/collagen at a dose of 0.3 mg/kg after i.d. administration; […]; assay type: functional; settings: Canis lupus familiaris, route intraduodenal; outline: as §1
[5] = system: Canis familiaris; assay: Ex vivo inhibition of platelet aggregation in canine whole blood/collagen at a dose of 0.3 mg/kg after i.v. administration; range is 90-100; assay type: functional; settings: Canis lupus familiaris, route intravenous; outline: as §1
[6] = species on record: Canis familiaris; assay: Time required for maximal inhibition of platelet aggregation in canine; assay type: functional, Canis lupus familiaris; outline: as §1
[7] = system: Canis familiaris; assay: Ex vivo inhibition of platelet aggregation in canine whole blood/collagen at a dose of 0.3 mg/kg after i.d. administration at 390 min; assay type: functional; settings: Canis lupus familiaris, 6.5 h, route intraduodenal; outline: as §1
[8] = system: Canis familiaris; assay: Ex vivo inhibition of platelet aggregation in canine whole blood/collagen at a dose of 0.3 mg/kg after i.v. administration at 390 min; assay type: functional; settings: Canis lupus familiaris, 6.5 h, route intravenous; outline: as §1
[9] = system: Canis familiaris; assay: Ex vivo inhibition of platelet aggregation in canine whole blood/collagen at a dose of 3 mg/kg after i.d. administration; range is 90-100; assay type: functional; settings: Canis lupus familiaris, route intraduodenal; outline: as §1

Chain of Integrin alpha-IIb/beta-3 (P05106 27-788 limits assumed): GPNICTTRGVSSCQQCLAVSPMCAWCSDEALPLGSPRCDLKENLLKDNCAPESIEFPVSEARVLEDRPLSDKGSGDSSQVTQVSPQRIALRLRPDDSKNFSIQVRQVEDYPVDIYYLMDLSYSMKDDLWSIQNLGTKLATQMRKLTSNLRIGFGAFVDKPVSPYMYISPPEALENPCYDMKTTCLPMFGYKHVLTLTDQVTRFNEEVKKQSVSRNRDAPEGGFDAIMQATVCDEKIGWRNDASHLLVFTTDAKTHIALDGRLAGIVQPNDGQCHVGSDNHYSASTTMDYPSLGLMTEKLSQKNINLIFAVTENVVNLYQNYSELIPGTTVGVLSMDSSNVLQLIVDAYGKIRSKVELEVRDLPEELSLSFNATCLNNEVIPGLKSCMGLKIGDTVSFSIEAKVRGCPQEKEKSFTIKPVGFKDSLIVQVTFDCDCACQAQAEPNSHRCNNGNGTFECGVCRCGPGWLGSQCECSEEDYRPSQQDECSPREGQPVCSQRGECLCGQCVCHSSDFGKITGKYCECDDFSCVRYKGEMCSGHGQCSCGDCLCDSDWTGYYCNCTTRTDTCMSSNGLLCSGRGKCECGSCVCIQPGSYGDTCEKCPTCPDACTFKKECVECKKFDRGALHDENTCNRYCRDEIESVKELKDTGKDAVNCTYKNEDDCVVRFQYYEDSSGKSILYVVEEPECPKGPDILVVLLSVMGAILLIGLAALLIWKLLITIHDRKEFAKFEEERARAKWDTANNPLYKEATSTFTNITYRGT
Chain of Integrin alpha-IIb/beta-3 (P08514 32-887 limits assumed): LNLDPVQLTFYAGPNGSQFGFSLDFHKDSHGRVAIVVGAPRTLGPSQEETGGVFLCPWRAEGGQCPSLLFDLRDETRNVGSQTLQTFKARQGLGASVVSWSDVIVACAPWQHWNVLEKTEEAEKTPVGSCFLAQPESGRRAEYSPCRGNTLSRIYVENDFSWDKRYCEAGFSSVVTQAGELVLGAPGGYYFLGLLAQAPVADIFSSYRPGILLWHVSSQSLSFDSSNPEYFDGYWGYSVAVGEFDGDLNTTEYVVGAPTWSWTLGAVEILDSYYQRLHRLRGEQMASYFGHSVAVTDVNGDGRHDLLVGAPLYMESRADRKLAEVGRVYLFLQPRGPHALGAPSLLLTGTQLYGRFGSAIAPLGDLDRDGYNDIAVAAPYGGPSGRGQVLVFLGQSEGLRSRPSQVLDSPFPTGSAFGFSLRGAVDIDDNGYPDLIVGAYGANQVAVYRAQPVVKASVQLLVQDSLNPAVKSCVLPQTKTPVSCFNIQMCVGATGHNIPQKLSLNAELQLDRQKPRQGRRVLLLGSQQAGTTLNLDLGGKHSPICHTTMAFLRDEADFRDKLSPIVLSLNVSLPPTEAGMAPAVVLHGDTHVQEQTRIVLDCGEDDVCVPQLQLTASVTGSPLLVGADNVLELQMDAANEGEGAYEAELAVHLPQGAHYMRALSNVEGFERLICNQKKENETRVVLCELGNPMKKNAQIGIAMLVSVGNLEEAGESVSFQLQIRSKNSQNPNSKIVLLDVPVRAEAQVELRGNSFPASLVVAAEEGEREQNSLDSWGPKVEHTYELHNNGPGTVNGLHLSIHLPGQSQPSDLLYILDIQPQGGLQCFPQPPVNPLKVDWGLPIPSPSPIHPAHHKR
Chain of Integrin alpha-IIb/beta-3 (P08514 891-1039 limits assumed): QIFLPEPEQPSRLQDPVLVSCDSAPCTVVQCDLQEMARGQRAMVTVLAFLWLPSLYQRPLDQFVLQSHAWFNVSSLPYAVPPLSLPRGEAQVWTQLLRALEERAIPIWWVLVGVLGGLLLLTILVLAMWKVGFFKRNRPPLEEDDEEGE

Row | Structure (SMILES) | Ki [1] | IC50 [2] | further results
1 | N=C(N)c1cccc(NC(=O)c2ccc3c(c2)CN(CCc2ccccc2)C(=O)C(CC(=O)O)N3)c1 (configuration not stated) | 26 nM | 380 nM | –
2 | CN1C(=O)c2ccccc2SSc2ccccc2NC(=O)[C@H](CC(=O)O)NC(=O)CNC(=O)[C@@H]1CCCN=C(N)N [SKF-107260] | – | 57 nM | –
3 | CN(CCCC1CCNCC1)C(=O)c1ccc2c(c1)CN(CCc1ccccc1)C(=O)C(CC(=O)O)N2 (configuration not stated) | 8 nM | 60 nM | –
4 | CN(C(=O)c1ccc2c(c1)NC(CC(=O)O)C(=O)N(CCc1ccccc1)C2)c1ccc(C(=N)N)cc1 (configuration not stated) | 1.6 nM | 65 nM | –
5 | O=C(O)CC1Nc2ccc(C(=O)N3CCC(C4CCNCC4)CC3)cc2CN(CCc2ccccc2)C1=O (configuration not stated) | 1.5 nM | 20 nM | Duration [3]: 140 min; inhibition in vivo at 0.3 mg/kg [4]: 70%; inhibition in vivo at 0.3 mg/kg [5]: 90%; Time [6]: 10 min and 30 min
6 | N=C(N)c1ccc(NC(=O)c2ccc3c(c2)NC(CC(=O)O)C(=O)N(CCc2ccccc2)C3)cc1 (configuration not stated) | 2.8 nM | – | –
7 | CN1Cc2cc(C(=O)N3CCC(C4CCNCC4)CC3)ccc2NC(CC(=O)O)C1=O (configuration not stated) | 4 nM | 106 nM | Duration [3]: 240 min; inhibition in vivo at 0.3 mg/kg [7]: 60%; inhibition in vivo at 0.3 mg/kg [8]: 50%; inhibition in vivo at 0.3 mg/kg [5]: 90%; inhibition in vivo at 3 mg/kg [9]: 90%; Time [6]: 5 min and 10 min
